# p-CIP stab down – p/CIP-EGFP fusion destabilizers, primary screen, fluorescence, F442A cells; 0.01% of 290,000 active; Q05BA5; AID 1984, 2009; decrease of EGFP signal, % at 10 µM; 16 h;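 active = EGFP signal decrease of at least 30% at 10 µM or well 3 SD below plate mean, unless failing retest; inactive = the rest, including hits failing retest or dose response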
# MsrA act – bovine MsrA enzyme activators, primary screen, biochemical, absorbance, HTS. Methionine sulfoxide reductase A (Bos taurus). purified bovine MsrA, absorbance read-out. activation, % at 10.6 µM. 0.3% of 360,000 active; in the data active = activation above about 7.5%;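 also: 0% = vehicle and 100% = reference activator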
# MsrA inh – bovine MsrA enzyme inhibitors, primary screen, biochemical, absorbance, HTS | Methionine sulfoxide reductase A (Bos taurus) | purified bovine MsrA, absorbance read-out | inhibition, % at 15.5 µM | 0.75% of 360,000 active | AID 651718, 2012; in the data active = inhibition above about 4.5%;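 also: 0% = vehicle wells with enzyme and 100% = reference inhibitor wells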
# MT1-MMP act inh – blockers of MT1-MMP proenzyme processing, primary screen, HT1080 RFP-PRO-GFP cells, GFP/RFP fluorescence; Matrix metalloproteinase-14 (Homo sapiens), P50281; GFP/RFP ratio fluorescence, overnight; percent of plate control window, DMSO zero; GFP/RFP ratio change, % at 20 µM; 0.061% of 360,000 active;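 active = GFP/RFP ratio change of at least 30% with cell ATP level not reduced by more than half and red fluorescence within 50% of control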
#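 Assay system: RFP-PRO-GFP reporter HT1080 cells; read-out basis: GFP/RFP fluorescence ratio; benchmarks: DMSO wells and RFP-L50D-GFP cells; doses: 20 µM single dose, 1% DMSO; schedule: overnight cell settling, then overnight compound exposure, 37 °C, 5% CO2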
# SKN-1 inh – suppressors of acrylamide-induced Pgst-4::GFP reporter in worms, primary screen, SKN-1 inhibitor project, whole organism, uHTS, GFP/RFP fluorescence ratio, strain VP596; C. elegans VP596 Pgst-4::GFP/RFP ratio, 24 h; inhibition, % at 21.8 µM; 0.49% of 360,000 active; AID 624304, 2012;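 active = interference check ratio from 0.5 to 1.5 plus GFP to RFP signal ratio inhibition reaching or exceeding a fixed threshold, cut at about 30% in these data, passing the limit was not always enough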
# MsrA activ conf – bovine MsrA activators, retest, confirmation, biochemical, absorbance, HTS; shares compounds with MsrA act; AID 602270, 2012; purified bovine MsrA, absorbance read-out; 12% of 1,000 active; activation, % at 10.6 µM; in the data active = activation above about 4%;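 also: enzyme coupled to thioredoxin and thioredoxin reductase with NADPH; 0% = vehicle wells and 100% = reference activator wells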
# Starred values were filed as active, the others as inactive; · = no result given. Most compounds without a hit are left out; they make up all but 1.6% or so of the library.
SMILES,p-CIP stab down,MsrA act,MsrA inh,MT1-MMP act inh,SKN-1 inh,others
c1ccc(-c2ccccc2-c2nc(-c3ccncc3)no2)cc1,-3,-10,-1,-5,-22,
O=c1ccc(-c2ccc([N+](=O)[O-])cc2)nn1-c1ccccc1,0,-3,0,2,8,
COC(=O)c1ccc(CC(=O)c2ccc(O)cc2O)o1,-6,-3,·,-7,9,
COc1ccc(S(=O)(=O)N2CCCCCC2)cc1C(=O)OCC(=O)NC(N)=O,7,-2,0,0,11,
C[C@@H]1COc2cc(N3CCOCC3)ccc2S(=O)(=O)N1,·,·,0,·,·,
O=C1C=C(Nc2ccccc2O)c2ccccc2C1=O,-28,9.3*,2,12,25,MsrA activ conf=6.1*
CN(C)c1ccc2nc3ccc(=[N+](C)C)cc-3sc2c1,0,23*,8.2*,-9,37*,MsrA activ conf=7.9*
CC(C)N(C(=O)CSc1ncnc2sc(-c3ccccc3)cc12)C(C)C,5,9.1*,0,4,7,MsrA activ conf=0
NC(=O)CSc1nnc(-c2ccccn2)n1Cc1ccco1,-7,9.0*,1,0,16,MsrA activ conf=-2
Cc1nnc(-n2cccc2)s1,·,·,0,·,·,
CCOc1ccccc1Oc1coc2cc(OCC(=O)O)ccc2c1=O,-12,-6,0,-8,4,
Cc1cc(CN(C)C(=O)c2ccc(OC3CCN(CCc4ccccc4)CC3)cc2)on1,0,11*,-1,-1,-4,MsrA activ conf=1
Cc1nn(-c2ccccc2)c2nc(-c3ccco3)cc(C(=O)O)c12,-11,-3,3,0,8,
CC(C)NCC(O)c1ccc(NS(C)(=O)=O)cc1 (stereo not drawn),-4,7.8*,3,1,-9,MsrA activ conf=-3
CC(C)(C)NC(=O)/C=C/c1ccc(C(F)(F)F)cc1,-3,8.2*,0,3,3,MsrA activ conf=-1
CC(CN(C)Cc1ccccc1)OC(=O)c1cccs1 (stereo not drawn),-8,8.4*,0,-1,-2,MsrA activ conf=-2
O=C(Nc1ccc(Cl)cc1)Nc1ccccn1,-8,8.4*,1,-7,25,MsrA activ conf=-2
COCc1cc(N2CCNC[C@@H]2C)ccc1N1CCN(Cc2ccccc2)[C@H](C)C1,·,·,1,·,·,
CN(C)c1nc(NC(C)(C)C)nc(SCC(=O)Nc2ccccc2)n1,-10,7.7*,0,1,12,MsrA activ conf=-3
O=c1c2cc(F)ccc2sn1-c1ccccc1Cl,·,0,-1,-1,2,
NC1=C(Br)C(=O)c2ccccc2C1=O,5,9.7*,1,2,6,MsrA activ conf=9.4*
O=C(Nc1nccs1)c1ccc2ccccc2n1,2,-3,1,3,57*,
COC(=O)C1=C(C)N(Cc2cccc(C(F)(F)F)c2)C(=NCc2ccc3c(c2)OCO3)NC1c1ccc(Cl)cc1 (stereo not drawn),·,·,-2,·,·,
O=C1C=C(NCc2ccccc2)c2ccccc2C1=O,-22,9.4*,2,6,12,MsrA activ conf=8.9*
CC(C)[C@H](NC(=O)CC1CCCC1)C(=O)N1CCC[C@H]1C(=O)NCc1ccccc1,·,·,-1,·,·,
SMILES,p-CIP stab down,MsrA act,MsrA inh,MT1-MMP act inh,SKN-1 inh,others
Cc1onc(C(=O)N2C(C)CCCC2C)c1[N+](=O)[O-] (stereo not drawn),-5,8.8*,1,0,1,MsrA activ conf=-1
Nc1nc2nccc(-c3ccccn3)n2n1,8,-8,3,0,-5,
Cc1nc2c(nc1C)C(=O)c1ccccc1C2=O,·,13*,1,6,5,MsrA activ conf=8.4*
COC(=O)CCC(=O)Nc1ccc(N=Nc2ccccc2)cc1,-1,-10,4,3,-2,
CC(OC(=O)c1cccc(S(=O)(=O)N2CCCCC2)c1)C(=O)NC1CCCCC1C (stereo not drawn),2,21*,-1,-2,-1,MsrA activ conf=0
O=C(COC(=O)c1ccc([N+](=O)[O-])s1)Nc1ccc(F)cc1,·,20*,2,-5,7,MsrA activ conf=9.1*

# Bioassay records deposited in PubChem by several laboratories.
